Article PMC10582678 (Clinical and Translational Science, 2023)

How the values were obtained:
[1] = Safety, adverse events, food effect study; format: in vivo, human; conditions: for AEs / Increased blood triglycerides / Abdominal discomfort / Constipation / Decreased leukocyte count / Decreased lymphocyte count / Decreased neutrophil count / Dermatitis allergic / Dyspepsia / Increased ALT / Increased AST / Increased blood bilirubin / Increased blood cholesterol / Increased blood creatinine / Lethargy / Mouth ulceration / Oropharyngeal pain / Sinus arrythmia / Treatment discontinuation due to AEs / Upper respiratory tract infection: Food effect 600 mg, n (%)
Method in brief: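 Safety was monitored by vital signs, clinical laboratory tests, physical examination, 12-lead ECG, AEs and SAEs. AEs were coded with MedDRA 23.1 and graded by CTCAE 5.0. Subjects were discharged 6 days after the last dose, with a follow-up visit 8–14 days after the last dose. The safety set comprised randomized subjects who received active drug or placebo and had post-dose safety data.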

[2] = Plasma pharmacokinetics, multiple ascending doses; format: in vivo, human; conditions: for CLss/F / AUC(0-t) / Cmax: mean ± SD; for AUC / Vd/F / concentration at 10 day / half-life / AUC(0-t) / Cmax / Tmax: human, plasma, oral; for AUC(0-t): AUC0-t; for Cmax: C max; for Tmax: T max
Method in brief: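 This was a double-blind, placebo-controlled design with three cohorts of eight (6 active, 2 placebo). Cohorts received oral 200, 400 or 600 mg q.d. for 10 consecutive days, with extra predose trough samples on days 8 and 9. Plasma drug was measured by validated HPLC-tandem accurate mass spectrometry (5.00–5000 ng/mL). Noncompartmental parameters were reported for day 1 and day 10, with Rac(AUC) = AUC0-τ day 10/AUC0-t day 1.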

[3] = system: EGFR, ITK, Lck, SRC, LYN, and JAK3; experiment: Selectivity for BTK over other kinases; format: biochemical; conditions: stated in introduction
[4] = Plasma pharmacokinetics, single ascending dose; format: in vivo, human; conditions: for CL/F / AUC(0-t): mean ± SD; for T last: median (min, max); for Tmax / half-life / AUC(0-inf) / MRT / Vd/F / AUC(0-t) / Cmax: human, plasma; for Tmax / half-life / AUC(0-inf) / MRT / Vd/F / AUC(0-t): oral; for Cmax: po
Method in brief: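 Healthy subjects received single oral doses under fasting conditions: 100 mg (three subjects), or 200, 400, 600 or 800 mg in cohorts of eight randomized 6 active:2 placebo, double-blind. Plasma drug was quantified by validated HPLC-tandem accurate mass spectrometry with a calibration range of 5.00–5000 ng/mL. Cmax, Tmax, AUC, t1/2, CL/F, Vz/F and MRT were derived by noncompartmental analysis and reported as mean ± SD (%CV) or median.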

[5] = 200 mg, MAD 200 mg q.d., Day 10
[6] = 400 mg, MAD 400 mg q.d., Day 10
[7] = 600 mg, MAD 600 mg q.d., Day 10

N#CN1C[C@H](n2nc(-c3ccc(Oc4ccc(Cl)cn4)cc3)c(C(N)=O)c2N)CCC12CC2 [SN1011, 5-amino-3-(4-((5-chloro-2-pyridinyl)oxy)phenyl)-1-((6R)-4-cyano-4-azaspiro[2.5]octan-6-yl)-1H-pyrazole-4-carboxamide]
AEs ([1]; Total N = 12): 7 (58.3)
Increased blood triglycerides ([1]; Total N = 12): 5 (41.7)
AEs ([1]; column Fasted-Fed): 5 (41.7)
Abdominal discomfort ([1]; column Fasted-Fed): 0
Constipation ([1]; column Fasted-Fed): 0
Decreased leukocyte count ([1]; column Fasted-Fed): 0
Decreased lymphocyte count ([1]; column Fasted-Fed): 0
Decreased neutrophil count ([1]; column Fasted-Fed): 0
Dermatitis allergic ([1]; column Fasted-Fed): 0
Dyspepsia ([1]; column Fasted-Fed): 0
Increased ALT ([1]; column Fasted-Fed): 0
Increased AST ([1]; column Fasted-Fed): 0
Increased blood bilirubin ([1]; column Fasted-Fed): 0
Increased blood cholesterol ([1]; column Fasted-Fed): 0
Increased blood creatinine ([1]; column Fasted-Fed): 0
Increased blood triglycerides ([1]; column Fasted-Fed): 4 (33.3)
Lethargy ([1]; column Fasted-Fed): 0
Mouth ulceration ([1]; column Fasted-Fed): 0
Oropharyngeal pain ([1]; column Fasted-Fed): 0
Sinus arrythmia ([1]; column Fasted-Fed): 0
Treatment discontinuation due to AEs ([1]; column Fasted-Fed): 1 (8.3)
Upper respiratory tract infection ([1]; column Fasted-Fed): 0
AEs ([1]; column Fed-Fasted): 2 (18.2)
Abdominal discomfort ([1]; column Fed-Fasted): 0
Constipation ([1]; column Fed-Fasted): 0
Decreased leukocyte count ([1]; column Fed-Fasted): 0
Decreased lymphocyte count ([1]; column Fed-Fasted): 0
Decreased neutrophil count ([1]; column Fed-Fasted): 0
Dermatitis allergic ([1]; column Fed-Fasted): 0
Dyspepsia ([1]; column Fed-Fasted): 0
Increased ALT ([1]; column Fed-Fasted): 0
Increased AST ([1]; column Fed-Fasted): 0
Increased blood bilirubin ([1]; column Fed-Fasted): 1 (9.1)
Increased blood cholesterol ([1]; column Fed-Fasted): 0
Increased blood creatinine ([1]; column Fed-Fasted): 0
Increased blood triglycerides ([1]; column Fed-Fasted): 1 (9.1)
Lethargy ([1]; column Fed-Fasted): 0
Mouth ulceration ([1]; column Fed-Fasted): 0
Oropharyngeal pain ([1]; column Fed-Fasted): 0
Sinus arrythmia ([1]; column Fed-Fasted): 0
Treatment discontinuation due to AEs ([1]; column Fed-Fasted): 0
Upper respiratory tract infection ([1]; column Fed-Fasted): 0
subjects who experienced AEs ([1]; food effect study, 12 subjects, 600 mg): 58.3%
subjects with AE leading to study discontinuation ([1]; food effect study, 12 subjects, increased triglycerides, grade 3): 8.3%
T last ([2]; MAD 200 mg q.d., Day 1, median (min, max)): 23.7 (23.7, 23.8) h
CLss/F ([2]; MAD 200 mg q.d., Day 10): 27.2 ± 13.4 (49%) L/h
T last ([2]; MAD 200 mg q.d., Day 10, median (min, max)): 120.0 (72.0, 120.0) h
T last ([2]; MAD 400 mg q.d., Day 1, median (min, max)): 23.8 (23.7, 23.9) h
CLss/F ([2]; MAD 400 mg q.d., Day 10): 27.4 ± 6.2 (23%) L/h
T last ([2]; MAD 400 mg q.d., Day 10, median (min, max)): 120.0 (120.0, 120.0) h
T last ([2]; MAD 600 mg q.d., Day 1, median (min, max)): 23.8 (23.7, 23.8) h
CLss/F ([2]; MAD 600 mg q.d., Day 10): 30.0 ± 9.8 (33%) L/h
T last ([2]; MAD 600 mg q.d., Day 10, median (min, max)): 120.0 (96.0, 120.0) h
AUC ([2]; 200 mg): 8690 ± 3420 ng·h/mL
Vd/F ([2]; 200 mg): 728 ± 161 L
concentration at 10 day ([2]; 200 mg): 257 ± 111 ng/mL
half-life ([2]; 200 mg): 20.5 ± 5.3 h
AUC(0-t) ([2]; 200 mg, MAD 200 mg q.d., Day 1): 4280 ± 1130 ng·h/mL
AUC(0-t) [2, 5]: 17300 ng·h/mL
Cmax ([2]; 200 mg, MAD 200 mg q.d., Day 1, N = 5): 260 ± 54.8 ng/mL
Cmax [2, 5]: 516 ± 172 ng/mL
Tmax ([2]; 200 mg, MAD 200 mg q.d., Day 1, median (min, max)): 3 h
Tmax ([2]; 200 mg, MAD 200 mg q.d., Day 10, median (min, max)): 3 h
AUC ([2]; 400 mg): 15200 ng·h/mL
Vd/F ([2]; 400 mg): 736 ± 181 L
concentration at 10 day ([2]; 400 mg): 419 ± 121 ng/mL
half-life ([2]; 400 mg): 19 ± 5.4 h
AUC(0-t) ([2]; 400 mg, MAD 400 mg q.d., Day 1): 9170 ± 1640 ng·h/mL
AUC(0-t) [2, 6]: 26400 ng·h/mL
Cmax ([2]; 400 mg, MAD 400 mg q.d., Day 1): 727 ± 183 ng/mL
Cmax [2, 6]: 1070 ± 234 ng/mL
Tmax ([2]; 400 mg, MAD 400 mg q.d., Day 1, median (min, max)): 4 h
Tmax ([2]; 400 mg, MAD 400 mg q.d., Day 10, median (min, max)): 3.5 h
AUC ([2]; 600 mg): 22000 ng·h/mL
Vd/F ([2]; 600 mg): 872 ± 345 L
concentration at 10 day ([2]; 600 mg): 531 ± 264 ng/mL
half-life ([2]; 600 mg): 20.4 ± 4.1 h
AUC(0-t) ([2]; 600 mg, MAD 600 mg q.d., Day 1): 12200 ng·h/mL
AUC(0-t) [2, 7]: 40300 ng·h/mL
Cmax ([2]; 600 mg, MAD 600 mg q.d., Day 1): 910 ± 332 ng/mL
Cmax [2, 7]: 1600 ± 497 ng/mL
Tmax ([2]; 600 mg, MAD 600 mg q.d., Day 1, median (min, max)): 4 h
Tmax ([2]; 600 mg, MAD 600 mg q.d., Day 10, median (min, max)): 2.5 h
Tmax ([2]; MAD, steady-state conditions, across 200-600 mg q.d.): 2.5 to 3.5 h
steady-state in the plasma achieved on ([2]; once daily administration): 8 days
selectivity for BTK over other kinases [3]: 700 fold
CL/F ([4]; SAD 100 mg): 49.6 ± 13.9 (28%) L/h
T last ([4]; SAD 100 mg): 48.0 (48.0, 72.0) h
CL/F ([4]; SAD 200 mg): 44.8 ± 15.3 (34%) L/h
T last ([4]; SAD 200 mg): 72.0 (48.0, 96.0) h
CL/F ([4]; SAD 400 mg): 36.5 ± 9.1 (25%) L/h
T last ([4]; SAD 400 mg): 96.0 (72.0, 144.0) h
CL/F ([4]; SAD 600 mg): 43.4 ± 19.5 (45%) L/h
T last ([4]; SAD 600 mg): 108.0 (72.0, 144.0) h
CL/F ([4]; SAD 800 mg): 44.8 ± 22.3 (50%) L/h
T last ([4]; SAD 800 mg): 132.0 (120.0, 144.1) h
Tmax [4]: 3 to 5 h
half-life [4]: 15.5 to 21.8 h
AUC(0-inf) ([4]; 100 mg): 2110 ± 525 ng·h/mL
MRT ([4]; 100 mg): 26.4 ± 1.7 h
Tmax ([4]; 100 mg): 4 h
Vd/F ([4]; 100 mg): 1210 ± 497 L
half-life ([4]; 100 mg): 16.5 ± 2.1 h
AUC(0-t) ([4]; 100 mg, AUC0-24, SAD 100 mg): 1240 ± 339 ng·h/mL
AUC(0-t) ([4]; 100 mg, AUC0-t, SAD 100 mg): 1880 ± 523 ng·h/mL
AUC(0-inf) ([4]; 200 mg): 4920 ± 1710 ng·h/mL
MRT ([4]; 200 mg): 22.9 ± 4 h
Tmax ([4]; 200 mg): 3 h
Vd/F ([4]; 200 mg): 989 ± 293 L
half-life ([4]; 200 mg): 15.5 ± 2.4 h
AUC(0-t) ([4]; 200 mg, AUC0-24, SAD 200 mg): 3210 ± 1190 ng·h/mL
AUC(0-t) ([4]; 200 mg, AUC0-t, SAD 200 mg): 4700 ± 1730 ng·h/mL
AUC(0-inf) ([4]; 400 mg): 11600 ng·h/mL
MRT ([4]; 400 mg): 29.4 ± 9.9 h
Tmax ([4]; 400 mg): 3.5 h
Vd/F ([4]; 400 mg): 997 ± 350 L
half-life ([4]; 400 mg): 19.3 ± 6.5 h
AUC(0-t) ([4]; 400 mg, AUC0-24, SAD 400 mg): 6510 ± 1960 ng·h/mL
AUC(0-t) ([4]; 400 mg, AUC0-t, SAD 400 mg): 11300 ng·h/mL
AUC(0-inf) ([4]; 600 mg): 16800 ng·h/mL
MRT ([4]; 600 mg): 28.7 ± 8.5 h
Tmax ([4]; 600 mg): 4 h
Vd/F ([4]; 600 mg): 1060 ± 227 L
half-life ([4]; 600 mg): 19.1 ± 6.4 h
AUC(0-t) ([4]; 600 mg, AUC0-24, SAD 600 mg): 9100 ± 3420 ng·h/mL
AUC(0-t) ([4]; 600 mg, AUC0-t, SAD 600 mg): 16400 ng·h/mL
AUC(0-inf) ([4]; 800 mg): 22300 ng·h/mL
MRT ([4]; 800 mg): 31.1 ± 6.3 h
Tmax ([4]; 800 mg): 5 h
Vd/F ([4]; 800 mg): 1400 ± 760 L
half-life ([4]; 800 mg): 21.8 ± 4.1 h
AUC(0-t) ([4]; 800 mg, AUC0-24, SAD 800 mg): 11500 ng·h/mL
AUC(0-t) ([4]; 800 mg, AUC0-t, SAD 800 mg): 21900 ng·h/mL
Cmax ([4]; 100 mg): 84.2 ± 16.4 ng/mL
Cmax ([4]; 200 mg): 293 ± 132 ng/mL
Cmax ([4]; 400 mg): 487 ± 221 ng/mL
Cmax ([4]; 600 mg): 674 ± 259 ng/mL
Cmax ([4]; 800 mg): 779 ± 405 ng/mL
